Compounds with a hit are over-represented: about 2.4% of the library has one in this group of screens.
PGC1a acetyl inh: inhibitors of PGC1a acetylation signal, primary screen, cell-based, U2OS, AlphaScreen, inhibitor mode; AlphaScreen anti-acetyl-lysine; with virally co-expressed GCN5 acetyltransferase; 350,000 compounds, 0.17% hits; inhibition, % at 15.6 µM;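 active means every replicate shows inhibition of at least 40%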;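 further: 0% = neutral control wells and 100% = positive control wells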
Ecoli rRNA inh: reduced GFP signal of wild-type E. coli, primary screen, bacterial rRNA inhibitor project, GFP/RFP fluorescence, OD600, single point | E. coli WT GFP vs humanized-ribosome RFP mutants, 24 h; hits give low values; DMSO median 0, no signal -100 | GFP signal change (wild-type ribosome), % (concentration not given with the values) | 350,000 compounds, 1.6% hits | AID 720706, 2013;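 active means significant combined selectivity score with lowered wild-type GFP, culture density cut under 30%, mutant RFP and density less affected; inactive means any of these conditions unmet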
S100A4 MyoIIA: inhibitors of S100A4-myosin IIA peptide binding, primary screen, biochemical, fluorescence polarization, TAMRA-MyoIIA peptide | 360,000 compounds, 0.14% hits | AID 652163, 2013 | Protein S100-A4 (Homo sapiens), P26447 | inhibition, % at 10.7 µM;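 active means mean inhibition of at least 70% across replicates, with every replicate also reaching that level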
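System – human S100A4 monomer protein, biochemical binding assay · Buffer or medium – Calcium-containing HEPES buffer, pH 7.2 · Timing – 5 min between mix addition and reading · Also added – TAMRA-labelled myosin IIA heavy-chain peptide probe, 5 nM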
ARNT TACC3 PPI: disruptors of ARNT/TACC3 protein interaction, primary screen, biochemical, AlphaScreen, single concentration; Transforming acidic coiled-coil-containing protein 3 (Homo sapiens), Q9Y6A5; AlphaScreen His-ARNT PAS-B/GST-TACC3 binding, luminescence; TACC3 fragment carries E629A point mutation; inhibition, % at 9.99 µM; 390,000 compounds, 0.66% hits; AID 623870, 2012;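 active means mean inhibition of replicates at least 50% and at least half of replicates each reaching 50%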;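 further: 0% = complete ARNT plus TACC3 wells and 100% = ARNT alone without TACC3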
ERAP1 inh: human ERAP1 aminopeptidase inhibitors, primary screen, biochemical, single point, plate reader. recombinant ERAP1, Leu-AMC fluorescence, 60 min. Endoplasmic reticulum aminopeptidase 1 (Homo sapiens), Q9NZ08. 340,000 compounds, 0.15% hits. inhibition, % at 10.7 µM. AID 652197, 2013;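 active means mean replicate inhibition of at least 30%, or all replicates individually reaching that 30% level; inactive means mean below 30% and not every replicate reaching it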;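 further: 0% = neutral control wells and 100% = L-leucinethiol positive control wells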
Target sequence (Q9NZ08 whole entry, looked up): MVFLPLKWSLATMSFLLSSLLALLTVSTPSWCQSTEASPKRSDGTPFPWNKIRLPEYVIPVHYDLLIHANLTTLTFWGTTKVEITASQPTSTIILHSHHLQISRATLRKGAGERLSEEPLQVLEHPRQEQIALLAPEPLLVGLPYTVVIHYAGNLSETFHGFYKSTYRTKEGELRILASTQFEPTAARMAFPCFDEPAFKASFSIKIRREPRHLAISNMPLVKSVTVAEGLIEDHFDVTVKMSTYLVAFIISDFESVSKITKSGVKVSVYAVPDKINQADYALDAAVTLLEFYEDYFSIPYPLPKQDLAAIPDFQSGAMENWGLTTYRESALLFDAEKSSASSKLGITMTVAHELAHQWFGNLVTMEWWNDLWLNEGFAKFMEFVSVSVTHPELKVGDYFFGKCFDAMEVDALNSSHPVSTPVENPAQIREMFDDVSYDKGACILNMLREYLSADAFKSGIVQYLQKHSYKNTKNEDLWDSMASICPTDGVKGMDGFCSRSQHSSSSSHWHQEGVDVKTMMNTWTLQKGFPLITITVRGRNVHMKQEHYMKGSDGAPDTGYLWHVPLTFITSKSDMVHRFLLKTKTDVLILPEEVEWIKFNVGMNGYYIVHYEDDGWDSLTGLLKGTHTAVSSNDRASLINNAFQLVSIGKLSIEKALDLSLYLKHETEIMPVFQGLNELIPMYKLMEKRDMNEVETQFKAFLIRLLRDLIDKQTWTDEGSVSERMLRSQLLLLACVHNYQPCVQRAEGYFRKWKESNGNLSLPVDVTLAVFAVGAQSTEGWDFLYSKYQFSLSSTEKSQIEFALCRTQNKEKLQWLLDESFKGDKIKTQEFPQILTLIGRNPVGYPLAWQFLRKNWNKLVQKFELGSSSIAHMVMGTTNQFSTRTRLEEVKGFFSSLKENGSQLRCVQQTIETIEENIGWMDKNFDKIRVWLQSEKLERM
CASP6 VEID inh: human caspase-6 inhibitors, primary screen, biochemical, VEID-R110 fluorescence, single point, set 2; AID 686996, 2013; P55212; inhibition, % at 12.5 µM; purified caspase-6, Z-VEID-R110 cleavage fluorescence; 350,000 compounds, 0.53% hits;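 active means mean inhibition across replicates at least about 35%, with every replicate also reaching that limit, limit read from the data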;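 further: 0% = median of neutral control wells and 100% = no fluorescence left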
ARNT Alpha ctr-1: AlphaScreen signal interference compounds, dose response, artefact control for ARNT-TACC3 interaction inhibitor project, biochemical, luminescence, cherry-pick. His-ARNT PASB-GST AlphaScreen artifact counter-screen. AC50, µM (top dose mostly 68 µM), for the others: at the top dose activity change, negative = signal decrease. shares compounds with ARNT TACC3 PPI. AID 651705, 2012. 1,200 compounds, 50% hits;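 active means every separate test run was called active for a drop in luminescence, with AC50 within twice the top valid dose, actives reach about 71 µM in these data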
ARNT Alpha ctr-2: AlphaScreen signal interference by compounds, dose response, artefact control for ARNT/TACC3 disruptor project, biochemical, dual-tagged ARNT, dry powder; shares compounds with ARNT TACC3 PPI; Dual-tagged His-ARNT PASB-GST AlphaScreen artifact counter-screen; AC50, µM; 45 compounds, 70% hits; AID 720564, 2013;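 active means luminescence drop, with half-maximal potency fitted within twice the sample's top valid dose, cut at about 70 µM in these data; inactive means the rest, including signal moving the wrong way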
An asterisk follows results filed as active; · = not tested or not shown; + = active, no number; [ ] = dose if it differs, or a comment.

SMILES	PGC1a acetyl inh	Ecoli rRNA inh	S100A4 MyoIIA	ARNT TACC3 PPI	ERAP1 inh	CASP6 VEID inh	ARNT Alpha ctr-1	others
O=S(=O)(N[C@H]1CC[C@@H](CCn2cc(-c3ccccn3)nn2)O[C@H]1CO)c1cccc(Cl)c1	-10	-6	5	70*	-2	-1	32µM*
O=C(c1cc(-c2ccccc2)on1)N1CCc2cccnc21	·	·	·	·	·	·	-8%[38 µM]
COc1ccc(NC(=O)Nc2ccc3c(c2)CC(=O)N([C@H](C)CO)C[C@H](C)[C@@H](CN(C)Cc2ccc(Oc4ccccc4)cc2)O3)cc1	-10	1	4	55*	0	-3	19µM*
COc1cccc(C#Cc2ccc3c(c2)[C@@H]2[C@@H](CCN2S(=O)(=O)c2ccccc2)[C@@H](CO)N3)c1	-1	2	48	·	1	-2	·
O=C(Nc1nc(-c2ccccn2)cs1)C1CCCC1	12	·	-3	59*	0	-1	-15%
O=C(C[C@@H]1C=C[C@@H](NC(=O)C2CCC2)[C@@H](CO)O1)NCC1CC1	-2	3	-1	·	2	8	·
c1ccc(-c2nc(-c3ccncc3)n[nH]2)nc1	·	14	2	70*	0	-4	23µM*	ARNT Alpha ctr-2=5.1*
CC(=O)c1ccc(NC(=O)c2ccc3nc(-c4ccco4)c(-c4ccco4)nc3c2)cc1	-22	·	·	11	·	·	·
C[C@H](CO)N1C[C@H](C)[C@H](CN(C)Cc2cccnc2)Oc2cc(C#CCN(C)C)ccc2S1(=O)=O	5	2	-10	+	2	-3	-7%[42 µM]
Cn1cccc1C(=O)Nc1nc(-c2ccccn2)cs1	1	·	·	63*	·	·	20µM*
N#Cc1cc2ccc(N3CCOCC3)cc2cc1C#N	17	-34*	-1	29*	-6	64*	-16%
O=C(C[C@@H]1CC[C@H](NC(=O)Nc2cc(F)ccc2F)[C@@H](CO)O1)Nc1ccc(-c2ccccc2)cc1	-3	-9	2	54*	1	0	1%[38 µM]
OCCN1CCN(Cc2cc(Cl)c3cccnc3c2O)CC1	16	·	·	63*	·	·	8.5µM*
C[C@@H]1CN([C@H](C)CO)C(=O)c2cc(-c3ccccc3F)cnc2O[C@@H]1CN(C)C(=O)NC1CCCC1	-9	2	21	-2	1	-2	·
O=C(Oc1c(Cl)cc(Cl)c2cccnc12)c1cccs1	-1	·	·	1	·	·	·
Cc1ccc(NC(=O)CN(C)C(=O)COc2cccc3cccnc23)cc1	·	·	·	58*	·	·	-17%
Cc1ccc(Nc2nc(-c3c(C)nc4ncccn34)cs2)cc1	-80	·	·	27	·	·	·
COc1ccccc1-c1nnc(NC(=O)Cc2ccccc2)o1	·	-5	-4	54*	-1	-2	-23%
O=C(NC1CCCCC1)c1cccc2c1C(=O)c1ccc(N3CCCC3)cc1S2(=O)=O	-2	12	3	-5	3	-2	·
